1 molecule from ChEMBL document CHEMBL5608187, “Discovery of pyridoquinoxaline-based new P-gp inhibitors as coadjutant against Multi Drug Resistance in cancer” (Eur J Med Chem, 2024) can be followed below.

The structures appear in SMILES notation. Activity calls are given as the source filed them. No cut-off for these calls is given here.

For one data set, the system named is SK-HEP1. In words: Coadjutant activity against multidrug resistance in human SK-HEP1 cells assessed as potentiation of cisplatin-induced cell growth inhibition at 0.25 to 4 uM incubated for 72 hrs in presence of 0.25 uM cisplatin by SiR-DNA/CellTox Green Dye based fluorescence analysis. It counts as functional. The settings on record: dose 0.25-4 µM. In outline: (§1)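 Cisplatin co-treatment, 72 h imaging growth assay (SiR-DNA nuclei minus CellTox Green dead cells, 500 cells/well, phenol-red-free medium). Combinations: inhibitor fixed with cisplatin 0.1–100 µM, or cisplatin fixed at 0.25 µM with inhibitor 0.25–4 µM. Three technical replicates, mean ± SD; two-tailed t-test.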

Data set [1] deals with T1, ATP-dependent translocase ABCB1 (Homo sapiens, UniProt P08183). In words: Inhibition of P-gp in human CAKI-2 cells assessed as increase in green fluorescence intensity at 0.1 to 10 uM incubated for 15 mins followed by incubation with EFFLUX-ID Green Detection Reagent and Hoeschst-33342 dye and measured after 30 mins by fluorescence analysis. It counts as cell-based. The note with it: caki-2, 0.25 h, dose 0.1-10 µM. In outline: (§2)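 5000 cells/well in phenol-red-free medium plated 24 h before; compounds 0.1, 1, 10 µM for 15 min, then EFLUXX-ID Green reagent (1:200) plus Hoechst-33342 1 µg/mL, 30 min 37 °C. Widefield imaging; median green intensity from 250 cells per well normalized to untreated wells. Mean ± SD of three wells; one-tailed t-test.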

Data set [2] concerns U-87 MG. In words: Coadjutant activity against multidrug resistance in human U-87 MG cells assessed as potentiation of vincristine-induced cell growth inhibition at 0.25 to 4 uM incubated for 72 hrs in presence of 0.2 uM vincristine by SiR-DNA/CellTox Green Dye based fluorescence analysis. It counts as functional. The note with it: U-87MG ATCC, dose 0.25-4 µM. In outline: (§3)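 Growth by live-cell imaging: 500 cells/well plated with SiR-DNA and CellTox Green dye; serial dilutions in phenol-red-free complete medium added next day. Imaged at addition and at 72 h. Live cells = SiR-DNA nuclei minus CellTox-positive dead cells; percentage growth calculated. Three technical replicates; two-tailed t-test. Inhibitor paired with anticancer drug at fixed or scaled levels.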

Data set [3] addresses T1, ATP-dependent translocase ABCB1. In words: Inhibition of P-gp in human HCT-15 cells assessed as increase in green fluorescence intensity at 0.1 to 10 uM incubated for 15 mins followed by incubation with EFFLUX-ID Green Detection Reagent and Hoeschst-33342 dye and measured after 30 mins by fluorescence analysis. The note with it: hct-15, 0.25 h, dose 0.1-10 µM. The format is cell-based. In outline:
as §2

Data set [4] relates to HT-29. In words: Coadjutant activity against multidrug resistance in human HT-29 cells assessed as potentiation of cisplatin-induced cell growth inhibition at 4 uM incubated for 72 hrs in presence of 0.1 to 100 uM cisplatin by SiR-DNA/CellTox Green Dye based fluorescence analysis. The format is functional. In a few lines:
as §1

The next data set deals with HGC-27. Description: Coadjutant activity against multidrug resistance in human HGC-27 cells assessed as potentiation of vincristine-induced cell growth inhibition by measuring cell growth at 4 uM incubated for 72 hrs in presence of 0.02 to 20 uM vincristine by SiR-DNA/CellTox Green Dye based fluorescence analysis. The format is functional. Details: scale not given: the % may be the effect or the level left. In a few lines: as §3

Data set [5] deals with T1, ATP-dependent translocase ABCB1. In words: Inhibition of P-gp in human HCT-15 cells assessed as fold increase in green fluorescence intensity at 10 uM incubated for 15 mins followed by incubation with EFFLUX-ID Green Detection Reagent and Hoeschst-33342 dye and measured after 30 mins by fluorescence analysis relative to control. The format is cell-based. The note with it: hct-15, 0.25 h. In outline: as §2

Data set [6] concerns HuP-T3. In words: Cytotoxicity against human Hup-T3 cells assessed as inhibition of cell growth at 4 uM incubated for 72 hrs by SiR-DNA/CellTox Green Dye based fluorescence analysis. The note with it: hup-t3, 72 h. It counts as toxicity. In outline:
(§4)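 Single-agent control at 4 µM, no anticancer drug. 500 cells/well with SiR-DNA and CellTox Green; imaged at addition and 72 h. Live count = total nuclei minus dead cells, expressed as percent growth. Three technical replicates.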

For data set [7], the system named is U-87 MG. In words: Coadjutant activity against multidrug resistance in human U-87 MG cells assessed as potentiation of vincristine-induced cell growth inhibition at 4 uM incubated for 72 hrs in presence of 0.02 to 20 uM vincristine by SiR-DNA/CellTox Green Dye based fluorescence analysis. The settings on record: U-87MG ATCC. The format is functional. In outline: as §3

A short description of data set [8]: Cytotoxicity against human A498 cells assessed as inhibition of cell growth at 4 uM incubated for 72 hrs by SiR-DNA/CellTox Green Dye based fluorescence analysis relative to control. The format is toxicity. In outline: as §4
The test system of data set [9] is A704. Description: Coadjutant activity against multidrug resistance in human A704 cells assessed as potentiation of etoposide-induced cell growth inhibition at 4 uM incubated for 72 hrs in presence of 0.04 to 40 uM etoposide by SiR-DNA/CellTox Green Dye based fluorescence analysis. The format is functional. In a few lines:
as §3

For data set [10], the system named is HT-29. Description: Coadjutant activity against multidrug resistance in human HT-29 cells assessed as potentiation of vincristine-induced cell growth inhibition at 4 uM incubated for 72 hrs in presence of 0.02 to 20 uM vincristine by SiR-DNA/CellTox Green Dye based fluorescence analysis. The format is functional. In a few lines:
as §3

Data set [11] has as its system HuP-T3. In words: Coadjutant activity against multidrug resistance in human HuP-T3 cells assessed as potentiation of cisplatin-induced cell growth inhibition at 0.25 to 4 uM incubated for 72 hrs in presence of 0.25 uM cisplatin by SiR-DNA/CellTox Green Dye based fluorescence analysis. The format is functional. The settings on record: dose 0.25-4 µM. In outline: as §1

Data set [12] addresses T1, ATP-dependent translocase ABCB1. In words: Inhibition of P-gp in human HCT-15 cells assessed as increase in green fluorescence intensity at 0.1 to 1 uM incubated for 15 mins followed by incubation with EFFLUX-ID Green Detection Reagent and Hoeschst-33342 dye and measured after 30 mins by fluorescence analysis. It counts as cell-based. The note with it: hct-15, 0.25 h, dose 0.1-1 µM. In a few lines: as §2

For data set [13] the target is unchanged. In words: Inhibition of P-gp in human HCT-15 cells assessed as increase in green fluorescence intensity at 1 to 10 uM incubated for 15 mins followed by incubation with EFFLUX-ID Green Detection Reagent and Hoeschst-33342 dye and measured after 30 mins by fluorescence analysis. The format is cell-based. The settings on record: hct-15, 0.25 h, dose 1-10 µM. In a few lines:
as §2

Another data set deals with A498. In words: Coadjutant activity against multidrug resistance in human A498 cells assessed as potentiation of vincristine-induced cell growth inhibition at 0.25 to 4 uM incubated for 72 hrs in presence of 0.2 uM vincristine by SiR-DNA/CellTox Green Dye based fluorescence analysis. It counts as functional. The note with it: dose 0.25-4 µM. In a few lines:
as §3

The nature of data set [14]: Cytotoxicity against human HGC-27 cells assessed as inhibition of cell growth at 4 uM incubated for 72 hrs by SiR-DNA/CellTox Green Dye based fluorescence analysis relative to control. It counts as toxicity. In a few lines: as §4
In data set [15] the test system is A704. In words: Coadjutant activity against multidrug resistance in human A704 cells assessed as potentiation of vincristine-induced cell growth inhibition at 0.25 to 4 uM incubated for 72 hrs in presence of 0.2 uM vincristine by SiR-DNA/CellTox Green Dye based fluorescence analysis. The format is functional. The settings on record: dose 0.25-4 µM. In outline: as §3

The subject of data set [16] is HuP-T3. In words: Coadjutant activity against multidrug resistance in human Hup-T3 cells assessed as potentiation of cisplatin-induced cell growth inhibition at 4 uM incubated for 72 hrs in presence of 0.1 to 100 uM cisplatin by SiR-DNA/CellTox Green Dye based fluorescence analysis. It counts as functional. In a few lines: as §1

T1 sequence (P08183 whole entry): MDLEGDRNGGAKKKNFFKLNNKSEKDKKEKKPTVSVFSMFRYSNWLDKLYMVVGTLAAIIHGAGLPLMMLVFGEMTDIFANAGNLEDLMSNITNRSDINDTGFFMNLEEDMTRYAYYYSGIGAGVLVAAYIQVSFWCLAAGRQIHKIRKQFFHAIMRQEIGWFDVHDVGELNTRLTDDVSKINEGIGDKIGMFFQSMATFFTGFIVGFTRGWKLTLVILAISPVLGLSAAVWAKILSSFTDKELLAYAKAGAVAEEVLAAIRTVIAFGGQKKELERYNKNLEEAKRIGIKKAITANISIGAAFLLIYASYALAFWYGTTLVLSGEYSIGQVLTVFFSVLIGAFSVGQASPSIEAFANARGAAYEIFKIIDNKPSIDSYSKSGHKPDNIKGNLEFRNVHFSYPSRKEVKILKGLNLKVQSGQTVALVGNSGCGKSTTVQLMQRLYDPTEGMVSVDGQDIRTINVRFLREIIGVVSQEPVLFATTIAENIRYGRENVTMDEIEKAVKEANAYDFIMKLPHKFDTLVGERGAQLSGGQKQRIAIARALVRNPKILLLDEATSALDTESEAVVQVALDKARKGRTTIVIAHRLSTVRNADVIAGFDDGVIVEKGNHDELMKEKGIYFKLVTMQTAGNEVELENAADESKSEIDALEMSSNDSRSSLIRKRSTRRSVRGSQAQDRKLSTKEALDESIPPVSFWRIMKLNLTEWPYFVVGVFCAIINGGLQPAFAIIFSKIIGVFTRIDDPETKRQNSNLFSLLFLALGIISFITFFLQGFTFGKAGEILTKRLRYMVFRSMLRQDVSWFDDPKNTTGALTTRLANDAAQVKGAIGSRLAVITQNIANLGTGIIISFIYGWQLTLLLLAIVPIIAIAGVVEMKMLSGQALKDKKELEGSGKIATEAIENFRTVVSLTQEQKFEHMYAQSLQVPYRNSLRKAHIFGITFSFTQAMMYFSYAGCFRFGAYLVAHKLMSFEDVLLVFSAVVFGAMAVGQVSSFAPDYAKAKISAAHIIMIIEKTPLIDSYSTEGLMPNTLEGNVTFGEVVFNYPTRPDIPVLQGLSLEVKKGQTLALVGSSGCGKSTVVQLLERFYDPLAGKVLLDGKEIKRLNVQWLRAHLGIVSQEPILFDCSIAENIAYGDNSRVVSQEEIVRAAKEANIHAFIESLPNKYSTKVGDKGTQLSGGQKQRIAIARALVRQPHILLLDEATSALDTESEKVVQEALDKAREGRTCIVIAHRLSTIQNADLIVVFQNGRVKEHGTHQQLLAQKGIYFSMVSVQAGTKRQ

The inhibition is the relative decrease from the control value, in per cent. For the molecule `O=C(Nc1ccccc1)c1ccccc1OCc1nc2cc3cccnc3cc2nc1COc1ccccc1C(=O)Nc1ccccc1`, the outcome in the data set on SK-HEP1, in the data set with HT-29 [4], in the data set on HuP-T3 [11] and in the data set with HuP-T3 [16] was inactive. Moreover, the “inhibition (INH)” value is reported as “Active” in data set [1], “Active” in [3], “Dose-Dependent Effect” in data set [12] and “Active” in data set [13]. The result with U-87 MG [2], with U-87 MG [7], in the data set with A704 [9], in the data set on HT-29 [10], in the data set with A498 and in the data set with A704 [15] was Active. Also, the values for the Activity in the data set on HGC-27 and with HuP-T3 [6] were 50% and “Non-Toxic”, respectively. In addition, in [5], the “fold change (FC)” value is 2. Further, the inhibition at 72 h, 4 µM in [8] is 20%; in [14], 40%.
